Key:
Format in all cases: functional
[1] = Anti-coagulation activity evaluated as activated partial thromboplastin time (APTT) determined for 25 ug/ml in pooled normal plasma
Method in brief: (§1)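 Activated partial thromboplastin time was measured in pooled normal human plasma with a commercial liquid silica-activator APTT kit. Polymer was added to the plasma, and clotting time was recorded in seconds. Plasma without polymer served as the control, and heparin was the positive control.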

[2] = Anti-coagulation activity evaluated as activated partial thromboplastin time (APTT) of the non-sulfated compound determined for 25 ug/mL in pooled normal plasma; method in brief: as §1
[3] = Anti-coagulation activity evaluated as activated partial thromboplastin time (APTT) of the sulfated compound determined for 25 ug/mL in pooled normal plasma; method in brief: as §1
[4] = Anti-coagulation activity evaluated as activated partial thromboplastin time (APTT) determined for 250 ug/ml in pooled normal plasma; method in brief: as §1

With `CCC(C)C(=O)NCC(=O)O` (stereo not drawn) the APTT [1] was 40 s.
With `CCC(C)C(=O)N[C@H](Cc1ccc(OS(=O)(=O)[O-])cc1)C(=O)[O-].[Na+].[Na+]` (stereo partly drawn) the APTT [2] was 35 s and the APTT [3] was 45 s.
`CCC(C)C(=O)N[C@H](CCCCN)C(=O)[O-].[Na+]` (stereo partly drawn) gave an APTT [1] of 33 s.
For `CCC(C)C(=O)N1C[C@@H](O)C[C@@H]1C(=O)O` (relative stereo), the APTT [1] was 37 s.
For `CCC(C)C(=O)N[C@H](CC(C)C)C(=O)[O-].[Na+]` (stereo partly drawn), the APTT [1] was 36 s.
Work on `CCC(C)C(=O)N[C@H](Cc1c[nH]cn1)C(=O)[O-].[Na+]` (stereo partly drawn) yielded an APTT [1] of 30 s.
`CCC(C)C(=O)N[C@H](CCC(=O)[O-])C(=O)[O-].[Na+].[Na+]` (stereo partly drawn) showed an APTT [1] of 56 s and an APTT [4] of 75 s.
In the case of `CCC(C)C(=O)N1CC[C@H](OS(=O)(=O)O)C1` (stereo partly drawn), the APTT [2] is reported as 39 s and the APTT [3] is reported as 32 s.
Molecule `CCC(C)C(=O)N[C@@H](C(=O)[O-])C(C)(C)C.[Na+]` (stereo partly drawn) has an APTT [1] of 36 s.
For `CCC(C)C(=O)N[C@H](COS(=O)(=O)[O-])C(=O)[O-].[Na+].[Na+]` (stereo partly drawn), the APTT [2] was 32 s and the APTT [3] was 35 s.
Molecule `CCC(C)C(=O)N[C@H](Cc1ccc(O)cc1)C(=O)[O-].[Na+]` (stereo partly drawn) has an APTT [1] of 32 s.
`CCC(C)C(=O)N[C@H](Cc1ccccc1)C(=O)[O-].[Na+]` (stereo partly drawn) showed an APTT [1] of 56 s and an APTT [4] of 109 s.
Work on `CCC(C)C(=O)N1C[C@H](O)C[C@@H]1C(=O)O` (relative stereo) yielded an APTT [1] of 35 s.
For `CCC(C)C(=O)N1CCC[C@@H]1C(=O)[O-].[Na+]` (stereo partly drawn), the APTT [1] was 55 s and the APTT [4] was 109 s.
With `CCC(C)C(=O)N1C[C@@H](OS(=O)(=O)O)C[C@@H]1C(=O)O` (stereo partly drawn) the APTT [2] was 37 s and the APTT [3] was 100 s.
In the case of `CCC(C)C(=O)N[C@H](CO)C(=O)O` (stereo partly drawn), the APTT [1] is reported as 39 s.
